Data from ChEMBL document CHEMBL4765491, “Discovery of Potent and Selective Methylenephosphonic Acid CD73 Inhibitors” (J Med Chem, 2021).

Legend:
[1] = Stability in rat hepatocytes; format: ADME, cell-based, Hepatocyte
5'-nucleotidase [2] = molecular target: T1, 5'-nucleotidase (Homo sapiens, UniProt P21589); assay: Inhibition of soluble human CD73 incubated for 60 mins before addition of AMP and further incubated for 60 mins by colorimetric assay
[3] = Clearance in Sprague-Dawley rat at 0.25 to 0.5 mg/kg, iv measured up to 24 hrs by LC-MS/MS analysis; format: ADME, organism-based; details: in vivo, dose 0.25-0.5 mg/kg
In short: (§1)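 Male SD rats (0.27–0.30 kg), acclimated. Single IV bolus via femoral vein at 0.25 or 0.5 mg/kg in 31.6% DMA/36.8% ethanol/31.6% PEG. Jugular blood at predose, 5, 15, 30 min, 1, 2, 4, 6, 8, 24 h, collected into K2-EDTA; plasma spun at 4 °C, stored −80 °C until analysis.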

[4] = molecular target: T2, Ectonucleoside triphosphate diphosphohydrolase 1 (Homo sapiens, UniProt P49961); assay: Inhibition of human CD39 expressed in CHO cells incubated for 4 hrs before addition of ATP and further incubated for 60 mins by colorimetric assay
T2 sequence (P49961 whole entry): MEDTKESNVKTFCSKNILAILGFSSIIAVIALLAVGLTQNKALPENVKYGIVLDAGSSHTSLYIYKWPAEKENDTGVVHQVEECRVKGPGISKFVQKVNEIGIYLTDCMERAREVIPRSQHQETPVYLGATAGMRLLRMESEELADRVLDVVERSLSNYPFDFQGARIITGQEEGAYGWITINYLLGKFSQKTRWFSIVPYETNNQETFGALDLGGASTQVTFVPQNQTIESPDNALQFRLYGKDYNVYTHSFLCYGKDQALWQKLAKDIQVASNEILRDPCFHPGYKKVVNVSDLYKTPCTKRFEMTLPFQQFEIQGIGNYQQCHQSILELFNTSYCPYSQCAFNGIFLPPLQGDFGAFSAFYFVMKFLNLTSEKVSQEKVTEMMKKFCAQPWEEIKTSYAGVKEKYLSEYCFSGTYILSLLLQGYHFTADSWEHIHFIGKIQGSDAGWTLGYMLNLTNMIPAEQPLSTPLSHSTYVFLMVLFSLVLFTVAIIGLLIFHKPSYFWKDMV

[5] = molecular target: T3, Ectonucleoside triphosphate diphosphohydrolase 3 (Homo sapiens, UniProt O75355); assay: Inhibition of human NTPDase-3 expressed in CHO-K1 cells in presence of DNA/LTX mixture; format: cell-based
T3 sequence (O75355 whole entry): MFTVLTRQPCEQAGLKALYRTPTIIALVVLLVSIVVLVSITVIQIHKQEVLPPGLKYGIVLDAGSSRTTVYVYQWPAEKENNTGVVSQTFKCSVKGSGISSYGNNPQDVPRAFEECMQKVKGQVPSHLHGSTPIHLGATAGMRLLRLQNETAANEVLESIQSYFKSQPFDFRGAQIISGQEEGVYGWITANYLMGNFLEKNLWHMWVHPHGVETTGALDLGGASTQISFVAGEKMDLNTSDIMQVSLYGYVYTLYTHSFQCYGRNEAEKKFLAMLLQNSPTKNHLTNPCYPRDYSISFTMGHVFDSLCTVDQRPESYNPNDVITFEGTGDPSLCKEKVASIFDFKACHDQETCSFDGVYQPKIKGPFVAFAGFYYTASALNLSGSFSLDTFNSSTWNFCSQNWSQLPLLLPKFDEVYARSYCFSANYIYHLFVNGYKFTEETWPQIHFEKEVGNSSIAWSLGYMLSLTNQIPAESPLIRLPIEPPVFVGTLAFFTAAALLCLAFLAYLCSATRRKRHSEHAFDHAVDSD
In short: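 CHO-K1 cells transfected overnight (Lipofectamine LTX) with NTPDase2, 3 or 8 plasmid, then harvested into HEPES pH 7.4 buffer. 10,000 cells/well, 2% DMSO, 16-point 1:3 compound dilutions (final 10–0 μM), 1 h preincubation at 37 °C. ATP added at 25 (NTPDase2), 15 (NTPDase3) or 30 μM (NTPDase8), 50 min at 37 °C. Phosphate read with PiColorLock Gold at 620 nm.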

5'-nucleotidase [6] = molecular target: T4, 5'-nucleotidase (Mus musculus, UniProt Q61503); assay: Inhibition of soluble mouse CD73 incubated for 60 mins before addition of AMP and further incubated for 60 mins by colorimetric assay
T4 sequence (Q61503 whole entry): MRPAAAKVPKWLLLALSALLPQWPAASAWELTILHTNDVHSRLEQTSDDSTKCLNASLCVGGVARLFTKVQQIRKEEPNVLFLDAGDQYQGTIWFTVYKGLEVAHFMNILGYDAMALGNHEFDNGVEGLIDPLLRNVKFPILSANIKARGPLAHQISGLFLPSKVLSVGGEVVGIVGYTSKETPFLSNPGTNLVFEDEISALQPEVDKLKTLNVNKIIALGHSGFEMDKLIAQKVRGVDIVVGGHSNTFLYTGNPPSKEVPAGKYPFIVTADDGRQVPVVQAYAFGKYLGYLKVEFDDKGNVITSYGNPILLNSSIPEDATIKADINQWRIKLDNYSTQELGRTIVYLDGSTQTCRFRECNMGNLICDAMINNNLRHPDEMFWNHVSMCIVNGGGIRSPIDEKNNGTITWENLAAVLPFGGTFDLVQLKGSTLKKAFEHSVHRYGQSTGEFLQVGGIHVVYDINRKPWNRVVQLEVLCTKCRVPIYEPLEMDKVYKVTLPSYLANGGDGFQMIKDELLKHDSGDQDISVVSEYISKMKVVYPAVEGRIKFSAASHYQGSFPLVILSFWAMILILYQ

[7] = Stability in dog hepatocytes; format: ADME, cell-based, Canis lupus familiaris, Hepatocyte
[8] = Stability in human hepatocytes; format: ADME, cell-based, Hepatocyte
[9] = Stability in mouse hepatocytes; format: ADME, cell-based, Hepatocyte
[10] = Half life in Sprague-Dawley rat at 0.25 to 0.5 mg/kg, iv measured up to 24 hrs by LC-MS/MS analysis; format: ADME, organism-based; details: in vivo, dose 0.25-0.5 mg/kg; in short: as §1
5'-nucleotidase [11] = molecular target: T1, 5'-nucleotidase; assay: Inhibition of CD73 in human SK-OV-3 cells incubated for 60 mins before addition of AMP and further incubated for 60 mins by colorimetric assay; format: cell-based
Adenosine receptor A2a = Adenosine receptor A2a (Homo sapiens, UniProt P29274); assay: Inhibition of A2AR (unknown origin) expressed in CHO cells assessed as reduction in NECA-stimulated cellular cAMP levels incubated for 90 mins by FRET assay; format: functional, cell-based
In short: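 Tetracycline-induced CHO cells stably expressing ADORA2A, 2000 cells/well, preincubated with 20-point 1:2 compound dilutions (final 10–0 μM). Stimulated with 30 nM NECA, 30 min at 37 °C. Quenched with ULight-anti-cAMP in lysis buffer, then Eu-cAMP tracer added, 60 min at 37 °C. Inhibition read as change in cellular cAMP.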

T1 sequence (P21589 whole entry): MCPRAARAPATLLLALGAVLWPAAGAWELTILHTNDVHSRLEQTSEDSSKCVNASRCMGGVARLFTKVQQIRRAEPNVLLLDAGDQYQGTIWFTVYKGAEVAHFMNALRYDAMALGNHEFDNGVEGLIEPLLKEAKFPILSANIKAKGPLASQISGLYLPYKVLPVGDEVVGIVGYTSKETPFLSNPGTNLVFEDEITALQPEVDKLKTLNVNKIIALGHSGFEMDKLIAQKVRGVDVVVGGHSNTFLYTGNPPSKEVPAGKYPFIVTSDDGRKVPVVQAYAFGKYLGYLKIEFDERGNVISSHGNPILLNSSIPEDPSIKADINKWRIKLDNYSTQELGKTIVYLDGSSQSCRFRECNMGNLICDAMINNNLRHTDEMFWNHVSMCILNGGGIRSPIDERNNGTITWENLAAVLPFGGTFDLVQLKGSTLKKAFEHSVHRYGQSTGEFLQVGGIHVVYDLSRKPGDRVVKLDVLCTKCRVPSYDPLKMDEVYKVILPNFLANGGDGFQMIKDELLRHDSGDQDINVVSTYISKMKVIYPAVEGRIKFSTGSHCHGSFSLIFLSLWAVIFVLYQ
Chain of Adenosine receptor A2a (P29274 whole entry): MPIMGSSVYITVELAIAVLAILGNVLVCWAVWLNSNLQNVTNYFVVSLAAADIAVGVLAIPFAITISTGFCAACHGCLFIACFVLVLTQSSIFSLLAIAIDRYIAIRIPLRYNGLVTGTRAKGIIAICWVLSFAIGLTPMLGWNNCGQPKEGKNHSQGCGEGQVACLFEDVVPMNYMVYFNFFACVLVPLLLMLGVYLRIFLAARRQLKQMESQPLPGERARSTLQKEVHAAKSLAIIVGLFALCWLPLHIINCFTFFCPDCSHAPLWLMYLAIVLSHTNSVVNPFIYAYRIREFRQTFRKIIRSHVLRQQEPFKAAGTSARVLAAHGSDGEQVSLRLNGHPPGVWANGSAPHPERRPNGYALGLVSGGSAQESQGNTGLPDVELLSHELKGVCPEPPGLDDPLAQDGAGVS

Stabilty [1]: Stable
IC50 (5'-nucleotidase [2]): 0.86 nM
clearance [3]: 2.17 mL/min/kg
IC50 [4]: > 10000 nM
IC50 [5]: > 10000 nM
IC50 (5'-nucleotidase [6]): 3 nM
Stabilty [7]: Stable
Stabilty [8]: Stable
Stabilty [9]: Stable
half-life [10]: 1.2 h
IC50 (5'-nucleotidase [11]): 0.55 nM
IC50 (Adenosine receptor A2a): > 10000 nM
SMILES: O=P(O)(O)COC[C@H]1O[C@@H](n2ncc3c(NC4CCCC4)nc(Cl)nc32)[C@H](O)[C@@H]1O
